Assay outcomes deposited in PubChem BioAssay by several laboratories.
An excerpt weighted towards active compounds, which were near 4.7% of everything screened.
MrgX1 allo act – positive allosteric modulators of MrgX1, primary screen, HEK293 cells, Fluo-4 calcium flux. Mas-related G-protein coupled receptor member X1 (Homo sapiens), Q96LB2. FDSS; hits give high values. B-score at 10 µM. 310,000 compounds, 0.63% hits. AID 588675, 2011;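 active = plate-corrected calcium response at least 3 library SD above typical, normal starting fluorescence, not activating the receptor alone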;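 also: compound read alongside a low EC10 to EC30 dose of BAM8-22 agonist; peak minus trough fluorescence over baseline measured at the second addition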
MrgX1 ag – agonists of human MrgX1 receptor, primary screen, HEK293 cells, Fluo-4 calcium flux. B-score at 10 µM. Mas-related G-protein coupled receptor member X1 (Homo sapiens), Q96LB2. Fluo-4 calcium fluorescence, agonist mode; hits give high values. 310,000 compounds, 0.44% hits;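 active = calcium response B-score plate-corrected fluorescence ratio at least 3 library SD, with starting fluorescence B-score inside 5 SD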
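Assay system: stable human MrgX1 HEK293 cell line. Quantity: 15,000 cells per well. Schedule: cells plated overnight, dye loaded 0.5 h 37 °C, 0.5 h room temperature. Detection: Fluo-4 NW calcium-flux fluorescence, kinetic read. Read-out basis: peak-minus-minimum fluorescence over baseline, converted to B scores. Control set: positive and negative control wells on each plate.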
Cl transport mod – KCC2 cotransporter modulators, thallium flux, primary screen, cell-based, HEK293 KCC2, FluoZin-2 fluorescence, MLSMR. Solute carrier family 12 member 5 (Homo sapiens), Q9H2X9. KCC2 cells, thallium flux FluoZin-2 fluorescence. B-score of Tl+ flux slope (higher = more flux/activation; lower = inhibition) at 10 µM. 190,000 compounds, 2.2% hits;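 active = thallium flux slope and its plate-corrected score both differing from the plate sample mean at a set confidence after two filtering rounds, in either direction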;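 also: slope of fluorescence scaled to starting intensity during 10 to 20 s after thallium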
Target sequence (Q9H2X9 whole entry, looked up): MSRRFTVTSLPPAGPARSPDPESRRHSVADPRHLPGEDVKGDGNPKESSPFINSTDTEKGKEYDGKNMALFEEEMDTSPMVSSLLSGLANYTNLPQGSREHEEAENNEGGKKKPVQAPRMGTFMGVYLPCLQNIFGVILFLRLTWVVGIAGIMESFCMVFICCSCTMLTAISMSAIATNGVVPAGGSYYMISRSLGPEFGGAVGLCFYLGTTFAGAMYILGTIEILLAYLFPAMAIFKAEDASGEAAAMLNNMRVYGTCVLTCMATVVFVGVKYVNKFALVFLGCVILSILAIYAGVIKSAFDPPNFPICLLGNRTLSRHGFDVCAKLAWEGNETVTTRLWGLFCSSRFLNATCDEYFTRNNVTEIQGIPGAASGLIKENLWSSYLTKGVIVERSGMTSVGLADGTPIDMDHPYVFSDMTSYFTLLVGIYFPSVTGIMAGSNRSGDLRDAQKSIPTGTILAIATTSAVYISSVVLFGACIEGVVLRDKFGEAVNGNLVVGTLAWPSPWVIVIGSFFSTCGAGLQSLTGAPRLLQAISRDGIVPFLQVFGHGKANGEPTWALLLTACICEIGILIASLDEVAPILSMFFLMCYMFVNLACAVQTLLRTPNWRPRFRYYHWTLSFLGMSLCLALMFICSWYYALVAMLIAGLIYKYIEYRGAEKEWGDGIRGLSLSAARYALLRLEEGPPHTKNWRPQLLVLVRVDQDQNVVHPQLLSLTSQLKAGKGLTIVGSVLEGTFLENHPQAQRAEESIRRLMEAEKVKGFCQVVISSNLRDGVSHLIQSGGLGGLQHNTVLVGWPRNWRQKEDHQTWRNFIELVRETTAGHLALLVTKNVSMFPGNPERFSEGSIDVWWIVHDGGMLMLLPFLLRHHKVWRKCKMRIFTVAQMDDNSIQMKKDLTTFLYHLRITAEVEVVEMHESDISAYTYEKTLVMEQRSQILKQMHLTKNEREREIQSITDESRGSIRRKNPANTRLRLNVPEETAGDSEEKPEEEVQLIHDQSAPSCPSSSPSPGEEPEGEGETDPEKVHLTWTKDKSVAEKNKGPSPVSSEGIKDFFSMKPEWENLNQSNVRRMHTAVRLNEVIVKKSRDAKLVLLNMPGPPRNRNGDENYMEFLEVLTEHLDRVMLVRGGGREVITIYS
RGS4 inh – RGS4 inhibitors, primary screen, cell-based, HEK293 M3R inducible RGS4, calcium flux | 310,000 compounds, 0.45% hits | AID 463165, 2010 | Regulator of G-protein signaling 4 (Homo sapiens), P49798 | B-score at 10 µM | Fluo-4 calcium flux; hits give high values; triggered by carbachol at its EC20;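 active = B-score, a plate-corrected calcium signal, over three deviations above library mean, with baseline fluorescence within five deviations of library mean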;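 also: RGS4 expression induced by doxycycline in cells with stable M3 receptor; B-score is computed from the integrated fluorescence ratio over baseline after carbachol; higher B-score means a larger calcium signal and so more RGS4 inhibition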
MrgX1 antagonist – antagonists of human MrgX1 receptor, primary screen, HEK293 cells, Fluo-4 calcium flux | 310,000 compounds, 1.3% hits | B-score at 10 µM | Mas-related G-protein coupled receptor member X1 (Homo sapiens), Q96LB2 | BAM8-22 antagonism; hits give low values | AID 588676, 2011;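 active = calcium-response B-score plate-corrected more than 3 library SD below zero, starting fluorescence within 5 deviations, no agonist response on first addition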;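 also: peak minus trough fluorescence over baseline after final BAM8-22 challenge near maximal dose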
RGS4 act – RGS4 potentiators or activators, primary screen, cell-based, HEK293 M3R inducible RGS4, calcium flux; B-score at 10 µM; AID 463111, 2010; carbachol calcium flux Fluo4; hits give low values; 310,000 compounds, 0.92% hits;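 active = B-score of the integrated calcium signal more than 4 SD below the library mean, with starting fluorescence not abnormally high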;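 also: negative B-score means reduced calcium response which marks RGS4 activation or potentiation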
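Also added: carbachol at ECmax as muscarinic agonist stimulus; Assay system: HEK293 cells with stable M3R and inducible RGS4; Timing: overnight RGS4 induction, 30 min dye load 37 °C, 20 min compound RT; Measured by: Fluo4-AM (2 µM) calcium-flux fluorescence, kinetic read.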
KCC2 secondary – KCC2 modulators in sodium-free buffer, confirmation, cell-based, HEK293 KCC2, thallium flux, secondary assay | shares compounds with Cl transport mod | FluoZin2 fluorescence; hits give high values | normalised thallium flux (F/F0 slope) at 10 µM | 3,700 compounds, 15% hits;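 active = thallium flux slope above the same plate's solvent-only control mean plus 3 SD; inconclusive = the two replicate wells disagree; inactive = no significant difference from solvent-only control wells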
KCC2 bumet counter – thallium flux persisting under bumetanide in KCC2 cells, confirmation, counter-screen for KCC2 modulator project, cell-based, HEK293 KCC2, FluoZin2, secondary assay 3; 3,700 compounds, 49% hits; normalized thallium flux at 10 µM; HEK293-KCC2 + bumetanide/ouabain; hits give high values; AID 1714, 2009; shares compounds with Cl transport mod;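 active = thallium entry rate above the same plate's blocked-transporter control wells by more than 3 SD; inconclusive = the two repeat wells disagree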;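 also: raw slope of fluorescence over initial fluorescence between 10 and 20 s after thallium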
KCC2 sec2 – KCC2 modulators without ouabain present, confirmation, cell-based, HEK293 KCC2, thallium flux, FluoZin2, secondary assay 2. shares compounds with Cl transport mod. thallium flux FluoZin2 fluorescence; actives lie on both sides; F/F0 rise rate, 10–20 s post-thallium. normalized thallium flux at 10 µM. 3,700 compounds, 23% hits. AID 1715, 2009;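 active = thallium flux slope more than 3 SD above or below the plate's solvent-only control mean, mostly below; inconclusive = the two repeat wells disagreed; inactive = no significant shift from solvent-only controls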;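 also: raw slope with 0.1% DMSO as baseline and bumetanide as block control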
HEK293 Tl flux – thallium flux modulation in parental HEK cells, confirmation, counter-screen for KCC2 modulator project, cell-based, counterscreen 1; shares compounds with Cl transport mod; HEK293 parental cells, thallium flux FluoZin2, ouabain; baseline-ratio fluorescence slope, 10–20 s after thallium; thallium flux rate (normalised fluorescence) at 10 µM; 3,700 compounds, 46% hits; AID 1716, 2009;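 active = thallium flux rate significantly above the same plate's solvent-only control wells, beyond their mean plus 3 SD; inconclusive = the two replicate wells gave conflicting results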
KCC2 ouabain – KCC2 inhibitors and activators, ouabain retest, confirmation, HEK-KCC2 cells; shares compounds with Cl transport mod; HEK293-KCC2, thallium flux FluoZin2 fluorescence; bidirectional: low = inhibitor, high = activator; raw Tl+ flux slope (below DMSO = inhibition, above = activation) at 10 µM; 3,700 compounds, 48% hits;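 active = thallium flux slope beyond 3 SD from same-plate DMSO control mean in most replicates, usually higher, sometimes lower; inconclusive = repeat tests gave conflicting results; inactive = no significant difference from controls in most replicates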;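 also: slope of initial-normalized fluorescence between seconds 10 and 20 after thallium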
HEK293 Tl flux2 – native HEK Tl+ uptake effects, second counter-screen – HEK cells, counterscreen 2, counter-screen for KCC2 modulator project, confirmation | 3,700 compounds, 33% hits | thallium flux slope at 10 µM | shares compounds with Cl transport mod | HEK293 parental, thallium flux FluoZin-2 fluorescence slope;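 active = thallium flux slope above the same plate's solvent-control mean plus 3 SD in both duplicate wells; inconclusive = duplicate wells that disagreed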;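 also: run without ouabain in cells lacking the KCC2 cotransporter; slope of fluorescence scaled to its starting value between 10 and 20 s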
Starred values were filed as active, the others as inactive; i = inactive; ? = inconclusive; · = not tested or not shown.

SMILES	MrgX1 allo act	MrgX1 ag	Cl transport mod	RGS4 inh	MrgX1 antagonist	RGS4 act	KCC2 secondary	KCC2 bumet counter	KCC2 sec2	HEK293 Tl flux	KCC2 ouabain	HEK293 Tl flux2
O=c1[nH]c(C2CCCCC2)nc2ccccc12	i	i	0.47	i	i	i	·	·	·	·	·	·
CCCCOc1cccc(C(=O)NC(=S)Nc2cccnc2)c1	i	i	6*	i	i	i	0.013*	0.087*	0.036	0.029*	0.052*	0.013*
Cc1ccc(-n2[nH]c(C)c(/C=N/Nc3ccc([N+](=O)[O-])cc3[N+](=O)[O-])c2=O)cc1	i	i	-4.7*	i	i	i	0.0064	0.011*	0.03	0.0072	?	0.0095
CCOCCn1c(SCC)nc2c1c(=O)[nH]c(=O)n2C	i	i	1.4	i	i	i	·	·	·	·	·	·
O=C(Cn1[nH]c(=O)c2ccccc2c1=O)NC1CCN(Cc2ccccc2)CC1	i	i	-4.3*	i	i	i	0.018	0.0038	0.029	0.0076	0.017	0.011
CN1C(=O)/C(=C/c2cc3c(cc2Br)OCO3)NC1=S	i	i	7.1*	i	i	i	?	0.023*	0.033	0.013*	0.031*	0.011
Cc1ccc(C(=O)NCC(C)NC(=O)c2ccc(C)c(C)c2)cc1C (configuration not stated)	i	i	·	i	i	i	·	·	·	·	·	·
O=C(Nc1ccc2c(c1)OCO2)C1CC(c2cccc(Br)c2)=NO1 (configuration not stated)	i	i	·	i	i	i	·	·	·	·	·	·
O=S(=O)(c1ccc(F)cc1)N1CCC(O)(c2ccc3c(c2)OCO3)CC1	i	i	-4.3*	i	i	i	0.0071	0.0038	0.028	0.0076	0.015*	0.0099
Cc1ccc(NC(=S)N/N=C2/CCCCc3ccccc32)cc1	i	i	33*	i	i	i	0.0073	0.04*	?	0.033*	0.033*	0.031*
